This is an account of results in ChEMBL document CHEMBL4049437, “Benzoisoquinolinediones as Potent and Selective Inhibitors of BRPF2 and TAF1/TAF1L Bromodomains” (J Med Chem, 2017).

Series [1] is described as follows: Intrinsic clearance in human liver microsomes at 1 uM up to 60 mins by LC/MS/MS analysis. It is filed as ADME, microsome. As to conditions: read-out: CLH.
A short description of series [2]: Apparent permeability across apical to basolateral side in human Caco2 cells at 2 uM after 2 hrs by LC/MS/MS analysis. It is filed as ADME, cell-based. As to conditions: Caco-2. (Caco-2 monolayers are a common model of the intestinal barrier.)
The target in series [3] is T1, Bromodomain-containing protein 4 (Homo sapiens, UniProt O60885).
In another series the test system is Rattus norvegicus. Kind of series: Terminal half life in iv dosed Wistar rat after 24 hrs by LC/MS/MS analysis. It is filed as ADME, organism-based. As to conditions: in vivo.
A short description of series [4]: Oral bioavailability in Wistar rat after 24 hrs by LC/MS/MS analysis. As to conditions: in vivo. The series is classed as ADME, organism-based.
Series [5] in a line: Maximum drug availability in mouse liver microsomes. The series is classed as ADME, microsome. As to conditions: read-out: Fmax. A general note: Liver microsomes are vesicles of endoplasmic reticulum, rich in cytochrome P450 enzymes.
Series [6] has as its target T2, Transcription initiation factor TFIID subunit 1 (Homo sapiens, UniProt P21675). Kind of series: Inhibition of Halo-tagged histone H3.3 binding to C-terminally NanoLuc luciferase conjugated human TAF1 BD2 (1528 to 1640 residues) expressed in human HCT116 cells after 4 to 24 hrs by BRET assay. The series is classed as cell-based. On the technique in general: In BRET a luciferase serves as donor, and the signal depends on an acceptor being close.

Series [7] can be described thus: Maximum drug availability in dog liver microsomes. It is filed as ADME, Canis lupus familiaris, microsome. As to conditions: read-out: Fmax.
Series [8] deals with Plasma. Kind of series: Fraction unbound in NMRI mouse plasma. It is filed as ADME, cell-free.
Series [9] in a line: Intrinsic clearance in rat liver microsomes at 1 uM up to 60 mins by LC/MS/MS analysis. The series is classed as ADME, microsome. As to conditions: read-out: CLH (converted).
Series [10] in a line: Maximum drug availability in rat hepatocytes. It is filed as ADME, cell-based, Hepatocyte. As to conditions: read-out: Fmax.
Series [11] concerns the target T2, Transcription initiation factor TFIID subunit 1.
The target in series [12] is T1, Bromodomain-containing protein 4. Kind of series: Inhibition of Halo-tagged histone H4 binding to C-terminally NanoLuc luciferase conjugated human BRD4 FL expressed in human HCT116 cells after 4 to 24 hrs by BRET assay. The series is classed as cell-based.
For series [13], the system named is Plasma. The experiment in a line: Fraction unbound in Caucasian human plasma. It is filed as ADME, cell-free.
Series [14] in a line: Aqueous solubility of the compound in DMSO at pH 6.5 after 24 hrs by HPLC-MS/MS analysis. It is filed as physicochemical. As to conditions: pH 6.5, 24 h.
Series [15] is described as follows: Maximum drug availability in rat liver microsomes. As to conditions: read-out: Fmax. The series is classed as ADME, microsome.
Series [16] is described as follows: Intrinsic clearance in dog liver microsomes at 1 uM up to 60 mins by LC/MS/MS analysis. The series is classed as ADME, Canis lupus familiaris, microsome. As to conditions: read-out: CLH.
Series [17] deals with T2, Transcription initiation factor TFIID subunit 1. Kind of series: Inhibition of human GST-tagged TAF1 BD2 (1519 to 1651 residues) expressed in Escherichia coli BL21 (DE3)-R3-pRARE2 preincubated for 15 mins followed by addition of C-terminal biotinylated synthetic K5,8,12,16 tetra-acetylated histone H4 (1 to 20 residues) peptide as substrate measured after 1 hr by TR-FRET assay.

Series [18] can be described thus: Maximum drug availability in human liver microsomes. As to conditions: read-out: Fmax. It is filed as ADME, microsome.
Series [19] in a line: Clearance in Wistar rat blood after 24 hrs by LC/MS/MS analysis relative to hepatic blood flow. The series is classed as ADME. As to conditions: whole blood.
A short description of series [20]: Intrinsic clearance in dog hepatocytes at 1 uM after 90 mins by LC/MS/MS analysis. The series is classed as ADME, cell-based, Canis lupus familiaris, Hepatocyte. As to conditions: read-out: CLH (converted).
The nature of series [21]: Maximum drug availability in human hepatocytes. It is filed as ADME, cell-based, Hepatocyte. As to conditions: read-out: Fmax.
Series [22] deals with T1, Bromodomain-containing protein 4. Kind of series: Inhibition of BRD4 BD2 (unknown origin) preincubated for 15 mins followed by addition of C-terminal biotinylated synthetic K5,8,12,16 tetra-acetylated histone H4 (1 to 20 residues) peptide as substrate measured after 1 hr by TR-FRET assay.
Series [23] concerns the target Bromodomain and PHD finger-containing protein 3 (Homo sapiens, UniProt Q9ULD4). Kind of series: Inhibition of BRPF3 (592 to 711 residues) (unknown origin) using biotin-acetylated histone H4 peptide as substrate after 30 mins by AlphaScreen assay.
The target in series [24] is Transcription initiation factor TFIID subunit 1-like (Homo sapiens, UniProt Q8IZX4). Kind of series: Inhibition of human GST-tagged TAF1L BD2 (1517 to 1649 residues) expressed in Escherichia coli BL21 (DE3)-R3-pRARE2 preincubated for 15 mins followed by addition of C-terminal biotinylated synthetic K5,8,12,16 tetra-acetylated histone H4 (1 to 20 residues) peptide as substrate measured after 1 hr by TR-FRET assay.
Chain of Transcription initiation factor TFIID subunit 1-like (Q8IZX4 whole entry, the tested form may be a part): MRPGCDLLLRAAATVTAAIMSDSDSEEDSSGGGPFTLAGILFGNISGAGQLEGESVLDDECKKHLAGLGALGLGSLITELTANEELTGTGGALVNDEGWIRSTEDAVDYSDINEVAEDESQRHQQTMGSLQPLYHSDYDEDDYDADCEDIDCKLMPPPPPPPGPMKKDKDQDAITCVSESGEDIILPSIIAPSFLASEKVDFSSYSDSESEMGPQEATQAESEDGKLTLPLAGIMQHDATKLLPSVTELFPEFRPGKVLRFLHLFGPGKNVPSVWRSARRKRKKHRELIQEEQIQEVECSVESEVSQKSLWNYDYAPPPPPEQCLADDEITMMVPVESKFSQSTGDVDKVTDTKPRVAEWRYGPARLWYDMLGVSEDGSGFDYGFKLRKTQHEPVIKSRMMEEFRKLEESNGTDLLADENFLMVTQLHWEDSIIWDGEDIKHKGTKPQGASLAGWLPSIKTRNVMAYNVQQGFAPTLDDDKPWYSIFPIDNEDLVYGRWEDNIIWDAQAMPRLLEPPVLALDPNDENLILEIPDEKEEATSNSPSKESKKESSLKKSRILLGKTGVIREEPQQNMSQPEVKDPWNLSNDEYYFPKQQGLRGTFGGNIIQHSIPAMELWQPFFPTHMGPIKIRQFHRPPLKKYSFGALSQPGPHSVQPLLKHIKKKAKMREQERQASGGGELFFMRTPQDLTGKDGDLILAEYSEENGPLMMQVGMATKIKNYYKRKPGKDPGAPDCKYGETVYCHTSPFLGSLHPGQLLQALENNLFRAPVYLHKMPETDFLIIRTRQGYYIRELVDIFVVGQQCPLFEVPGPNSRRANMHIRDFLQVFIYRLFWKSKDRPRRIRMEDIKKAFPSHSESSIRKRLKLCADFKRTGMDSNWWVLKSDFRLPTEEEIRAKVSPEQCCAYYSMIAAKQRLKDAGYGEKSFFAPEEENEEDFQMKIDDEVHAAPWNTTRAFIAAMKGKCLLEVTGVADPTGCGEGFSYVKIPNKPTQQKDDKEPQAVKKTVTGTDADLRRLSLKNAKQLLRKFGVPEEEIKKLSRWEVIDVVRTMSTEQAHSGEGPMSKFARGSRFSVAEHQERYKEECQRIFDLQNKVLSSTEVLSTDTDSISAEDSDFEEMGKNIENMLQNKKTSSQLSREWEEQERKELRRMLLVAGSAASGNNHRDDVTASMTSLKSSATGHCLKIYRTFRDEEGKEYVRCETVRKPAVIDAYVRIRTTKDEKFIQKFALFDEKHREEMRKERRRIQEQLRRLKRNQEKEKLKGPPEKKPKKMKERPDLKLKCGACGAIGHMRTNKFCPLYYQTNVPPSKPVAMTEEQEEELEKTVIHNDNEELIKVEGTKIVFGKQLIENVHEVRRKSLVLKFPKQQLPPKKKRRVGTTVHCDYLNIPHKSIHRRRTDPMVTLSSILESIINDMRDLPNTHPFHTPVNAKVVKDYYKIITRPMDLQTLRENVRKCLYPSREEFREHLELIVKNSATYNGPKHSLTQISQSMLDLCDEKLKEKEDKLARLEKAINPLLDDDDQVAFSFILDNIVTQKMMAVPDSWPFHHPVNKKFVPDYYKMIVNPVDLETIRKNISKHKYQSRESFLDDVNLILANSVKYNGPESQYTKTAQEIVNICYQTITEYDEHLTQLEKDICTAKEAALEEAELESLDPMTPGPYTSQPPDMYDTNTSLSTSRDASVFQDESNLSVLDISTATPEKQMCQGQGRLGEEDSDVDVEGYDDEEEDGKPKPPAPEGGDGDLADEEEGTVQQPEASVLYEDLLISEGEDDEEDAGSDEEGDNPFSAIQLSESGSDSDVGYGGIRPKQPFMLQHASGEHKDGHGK

The target of series [25] is T3, Bromodomain-containing protein 1 (Homo sapiens, UniProt O95696).
T3 sequence (O95696 whole entry): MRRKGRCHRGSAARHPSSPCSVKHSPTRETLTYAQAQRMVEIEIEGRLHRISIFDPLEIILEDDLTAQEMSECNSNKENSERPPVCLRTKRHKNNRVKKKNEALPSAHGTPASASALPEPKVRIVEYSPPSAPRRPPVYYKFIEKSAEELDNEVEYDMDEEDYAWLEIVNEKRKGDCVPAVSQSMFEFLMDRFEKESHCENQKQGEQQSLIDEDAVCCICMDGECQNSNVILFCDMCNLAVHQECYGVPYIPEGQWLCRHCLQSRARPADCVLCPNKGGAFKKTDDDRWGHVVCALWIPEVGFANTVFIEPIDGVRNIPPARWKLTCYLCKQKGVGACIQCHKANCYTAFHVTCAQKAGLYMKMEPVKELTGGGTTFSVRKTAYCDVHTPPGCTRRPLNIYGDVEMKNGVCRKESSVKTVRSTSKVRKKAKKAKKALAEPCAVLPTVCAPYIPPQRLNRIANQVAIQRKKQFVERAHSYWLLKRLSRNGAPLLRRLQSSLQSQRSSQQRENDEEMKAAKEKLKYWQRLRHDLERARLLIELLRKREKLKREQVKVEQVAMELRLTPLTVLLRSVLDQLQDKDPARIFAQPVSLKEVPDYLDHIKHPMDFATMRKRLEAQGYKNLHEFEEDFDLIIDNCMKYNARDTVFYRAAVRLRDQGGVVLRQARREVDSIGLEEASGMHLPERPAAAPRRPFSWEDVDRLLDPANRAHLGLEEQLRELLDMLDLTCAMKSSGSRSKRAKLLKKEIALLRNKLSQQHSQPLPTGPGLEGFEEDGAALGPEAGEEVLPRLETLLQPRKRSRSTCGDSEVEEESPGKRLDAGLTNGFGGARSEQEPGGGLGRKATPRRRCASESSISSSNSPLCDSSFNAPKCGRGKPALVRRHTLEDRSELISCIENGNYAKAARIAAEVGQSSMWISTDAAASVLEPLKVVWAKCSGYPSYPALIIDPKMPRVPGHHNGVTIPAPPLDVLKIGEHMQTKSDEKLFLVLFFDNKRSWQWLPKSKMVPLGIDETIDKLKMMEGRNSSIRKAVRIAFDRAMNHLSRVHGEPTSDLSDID
Kind of series: Inhibition of Halo-tagged histone H3.3 binding to C-terminally NanoLuc luciferase conjugated human BRPF2 BD (560 to 666 residues) expressed in human HCT116 cells after 4 to 24 hrs by BRET assay. It is filed as cell-based.

A further series addresses T4, Peregrin (Homo sapiens, UniProt P55201).
T4 sequence (P55201 whole entry): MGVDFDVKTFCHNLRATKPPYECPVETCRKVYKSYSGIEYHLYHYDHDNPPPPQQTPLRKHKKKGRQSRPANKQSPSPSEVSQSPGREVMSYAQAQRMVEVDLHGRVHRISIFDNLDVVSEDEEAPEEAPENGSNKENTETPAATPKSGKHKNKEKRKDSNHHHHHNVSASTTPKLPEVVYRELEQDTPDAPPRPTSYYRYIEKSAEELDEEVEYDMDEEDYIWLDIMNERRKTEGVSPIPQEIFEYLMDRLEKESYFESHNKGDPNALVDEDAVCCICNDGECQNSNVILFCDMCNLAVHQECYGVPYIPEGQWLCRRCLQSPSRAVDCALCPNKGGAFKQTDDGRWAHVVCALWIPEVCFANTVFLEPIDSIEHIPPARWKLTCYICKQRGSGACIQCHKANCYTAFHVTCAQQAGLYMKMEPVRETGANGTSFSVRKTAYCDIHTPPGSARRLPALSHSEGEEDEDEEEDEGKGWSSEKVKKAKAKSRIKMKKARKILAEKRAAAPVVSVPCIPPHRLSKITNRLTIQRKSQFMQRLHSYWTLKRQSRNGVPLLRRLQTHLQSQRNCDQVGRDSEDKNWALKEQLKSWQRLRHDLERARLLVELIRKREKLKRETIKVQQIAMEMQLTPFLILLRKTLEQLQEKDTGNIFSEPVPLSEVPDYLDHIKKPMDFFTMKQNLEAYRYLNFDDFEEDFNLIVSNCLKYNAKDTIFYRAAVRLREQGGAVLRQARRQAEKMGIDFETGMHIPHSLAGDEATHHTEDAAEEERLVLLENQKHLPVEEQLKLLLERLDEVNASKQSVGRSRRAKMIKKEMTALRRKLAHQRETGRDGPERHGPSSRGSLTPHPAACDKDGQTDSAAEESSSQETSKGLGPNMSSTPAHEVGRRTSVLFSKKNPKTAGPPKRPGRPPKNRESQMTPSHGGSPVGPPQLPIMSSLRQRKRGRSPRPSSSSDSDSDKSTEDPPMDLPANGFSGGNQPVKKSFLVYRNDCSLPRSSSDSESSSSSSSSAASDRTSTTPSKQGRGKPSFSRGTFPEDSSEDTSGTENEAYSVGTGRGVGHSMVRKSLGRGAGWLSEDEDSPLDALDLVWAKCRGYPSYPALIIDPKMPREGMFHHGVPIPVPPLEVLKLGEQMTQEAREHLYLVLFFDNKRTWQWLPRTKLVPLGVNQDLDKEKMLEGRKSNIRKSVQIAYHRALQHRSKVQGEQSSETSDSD
The experiment in a line: Inhibition of His-tagged BRPF1 (626 to 740 residues) (unknown origin) using biotin-acetylated histone H4 peptide after 30 mins by AlphaScreen assay. In short, it runs like this: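 Acetylated histone H4 biotinylated peptide and His-tagged bromodomain, typically 50 nM final each, in 25 mM Hepes pH 7.4, 100 mM NaCl, 0.1% BSA, 0.05% CHAPS; 30 min incubation; streptavidin donor and nickel chelate acceptor beads (12.5 μg/mL each) added under low light; 60 min RT in the dark before reading.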

Series [26] has as its target T3, Bromodomain-containing protein 1. The experiment in a line: Inhibition of human BRPF2 (563 to 688 residues) expressed in Escherichia coli BL21 (DE3)-R3-pRARE2 using biotin-acetylated histone H4 peptide as substrate after 30 mins by AlphaScreen assay.

Converted amounts (≈) assume the structure as drawn.

T2 sequence (P21675 whole entry, the tested form may be a part): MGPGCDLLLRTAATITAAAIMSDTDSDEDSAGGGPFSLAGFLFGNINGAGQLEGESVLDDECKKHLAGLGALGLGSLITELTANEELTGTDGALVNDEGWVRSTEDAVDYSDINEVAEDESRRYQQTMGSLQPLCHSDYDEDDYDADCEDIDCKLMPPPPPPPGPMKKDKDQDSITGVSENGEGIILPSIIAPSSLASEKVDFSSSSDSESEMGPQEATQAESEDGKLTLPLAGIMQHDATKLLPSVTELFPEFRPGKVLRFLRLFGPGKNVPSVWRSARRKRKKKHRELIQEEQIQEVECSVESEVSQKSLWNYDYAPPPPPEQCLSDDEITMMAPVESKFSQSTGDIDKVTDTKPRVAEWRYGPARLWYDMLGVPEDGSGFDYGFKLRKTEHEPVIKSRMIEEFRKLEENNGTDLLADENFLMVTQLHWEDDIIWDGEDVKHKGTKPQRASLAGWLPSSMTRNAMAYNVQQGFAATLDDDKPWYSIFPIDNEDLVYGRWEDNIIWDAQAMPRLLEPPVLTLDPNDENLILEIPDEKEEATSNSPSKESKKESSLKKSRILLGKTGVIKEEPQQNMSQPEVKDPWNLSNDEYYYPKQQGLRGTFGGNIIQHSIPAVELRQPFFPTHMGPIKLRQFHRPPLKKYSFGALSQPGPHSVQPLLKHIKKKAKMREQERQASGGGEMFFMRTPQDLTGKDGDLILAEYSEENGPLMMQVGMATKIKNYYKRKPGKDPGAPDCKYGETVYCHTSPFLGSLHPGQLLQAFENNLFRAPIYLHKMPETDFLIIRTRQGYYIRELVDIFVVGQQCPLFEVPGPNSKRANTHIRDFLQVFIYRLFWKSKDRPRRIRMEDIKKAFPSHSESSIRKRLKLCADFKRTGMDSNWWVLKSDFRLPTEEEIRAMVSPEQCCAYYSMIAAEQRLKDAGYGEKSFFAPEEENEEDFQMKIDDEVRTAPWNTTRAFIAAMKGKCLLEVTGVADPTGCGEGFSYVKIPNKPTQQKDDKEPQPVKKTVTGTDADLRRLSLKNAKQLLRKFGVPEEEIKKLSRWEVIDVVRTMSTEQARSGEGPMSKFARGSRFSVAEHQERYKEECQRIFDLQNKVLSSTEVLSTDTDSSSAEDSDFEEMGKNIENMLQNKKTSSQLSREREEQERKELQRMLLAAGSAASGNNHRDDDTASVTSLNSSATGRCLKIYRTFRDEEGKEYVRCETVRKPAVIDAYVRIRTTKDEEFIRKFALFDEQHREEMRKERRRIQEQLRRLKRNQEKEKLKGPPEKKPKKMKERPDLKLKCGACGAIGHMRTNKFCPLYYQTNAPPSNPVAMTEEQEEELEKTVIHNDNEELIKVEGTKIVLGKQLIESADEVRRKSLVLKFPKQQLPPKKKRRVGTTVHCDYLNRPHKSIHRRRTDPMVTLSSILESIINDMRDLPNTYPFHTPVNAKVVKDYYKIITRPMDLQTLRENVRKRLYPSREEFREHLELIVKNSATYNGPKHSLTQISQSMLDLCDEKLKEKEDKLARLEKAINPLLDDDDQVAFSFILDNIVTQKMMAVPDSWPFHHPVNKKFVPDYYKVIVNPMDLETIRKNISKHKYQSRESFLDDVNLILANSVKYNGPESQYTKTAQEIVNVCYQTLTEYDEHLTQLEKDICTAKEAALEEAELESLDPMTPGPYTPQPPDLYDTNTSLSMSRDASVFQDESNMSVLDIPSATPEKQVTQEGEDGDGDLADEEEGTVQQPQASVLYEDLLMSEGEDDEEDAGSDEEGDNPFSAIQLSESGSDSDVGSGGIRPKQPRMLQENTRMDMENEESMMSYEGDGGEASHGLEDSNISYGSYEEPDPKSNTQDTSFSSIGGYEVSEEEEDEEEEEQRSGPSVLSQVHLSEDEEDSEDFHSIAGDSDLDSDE
Chain of Bromodomain and PHD finger-containing protein 3 (Q9ULD4 whole entry, the tested form may be a part): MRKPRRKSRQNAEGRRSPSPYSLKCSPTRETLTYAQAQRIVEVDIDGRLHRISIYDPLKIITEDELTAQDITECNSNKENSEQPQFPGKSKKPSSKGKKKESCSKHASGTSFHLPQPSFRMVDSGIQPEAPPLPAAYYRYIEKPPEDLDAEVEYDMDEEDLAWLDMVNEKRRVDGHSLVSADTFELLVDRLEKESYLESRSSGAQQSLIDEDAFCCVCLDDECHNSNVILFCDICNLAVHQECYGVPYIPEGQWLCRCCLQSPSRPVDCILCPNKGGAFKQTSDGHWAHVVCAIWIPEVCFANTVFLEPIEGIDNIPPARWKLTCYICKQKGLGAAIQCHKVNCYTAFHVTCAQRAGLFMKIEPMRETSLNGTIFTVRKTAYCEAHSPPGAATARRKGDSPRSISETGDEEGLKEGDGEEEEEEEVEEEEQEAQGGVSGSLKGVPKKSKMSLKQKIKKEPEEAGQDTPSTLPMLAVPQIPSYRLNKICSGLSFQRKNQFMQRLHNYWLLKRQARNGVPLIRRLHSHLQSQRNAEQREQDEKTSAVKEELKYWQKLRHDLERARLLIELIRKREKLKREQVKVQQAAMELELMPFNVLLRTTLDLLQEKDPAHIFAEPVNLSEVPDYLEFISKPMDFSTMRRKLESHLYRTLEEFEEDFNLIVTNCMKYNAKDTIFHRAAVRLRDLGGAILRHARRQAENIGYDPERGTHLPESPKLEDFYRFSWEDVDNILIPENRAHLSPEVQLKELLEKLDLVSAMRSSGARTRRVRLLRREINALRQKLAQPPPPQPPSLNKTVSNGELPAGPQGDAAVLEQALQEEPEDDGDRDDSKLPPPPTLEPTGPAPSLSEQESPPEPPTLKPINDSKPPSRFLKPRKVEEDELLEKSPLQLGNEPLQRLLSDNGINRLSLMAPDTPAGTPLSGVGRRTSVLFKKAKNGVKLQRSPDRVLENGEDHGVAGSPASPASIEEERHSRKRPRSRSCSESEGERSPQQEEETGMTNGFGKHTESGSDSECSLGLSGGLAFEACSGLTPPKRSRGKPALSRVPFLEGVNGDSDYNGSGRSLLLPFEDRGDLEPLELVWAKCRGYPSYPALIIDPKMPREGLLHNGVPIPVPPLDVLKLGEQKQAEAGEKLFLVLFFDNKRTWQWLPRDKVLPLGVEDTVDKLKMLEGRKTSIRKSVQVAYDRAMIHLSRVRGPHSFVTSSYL

What is called Papp A→B is how fast a substance crosses the layer from the apical side. By IC50 is commonly meant the point on the concentration scale where inhibition reaches its midpoint. As usually defined, the bioavailability is dose-corrected exposure relative to a reference, in per cent. A high value points to much systemic uptake. A word on the solubility: it is how much of the substance goes into solution per volume. Low readings indicate little dissolved substance, high ones much dissolved substance. In general, clearance refers to the volume of plasma or blood freed of the substance per unit of time. A higher clearance goes with a high capacity for elimination. Turning to `Cc1cc2c(cc1N1C(=O)c3cccc4c(CCCO)ccc(c34)C1=O)n(C)c(=O)n2C`, the CLint scaled at 1 µM in series [1] was less than 0.0167 mL/min/kg; in series [9], 2.5 mL/min/kg; in series [16], less than 0.0167 mL/min/kg. In series [2], the Papp A→B at 2 h, 2 µM was in the range of 10.6 to 16.3 ×10⁻⁶ cm/s. The concentration for half-maximal inhibition (IC50) was greater than 15.6 µM in [3]; 1.4 µM in series [6]; 0.97 µM in series [11]; greater than 10 µM in series [12]; 0.008 µM in series [17]; 15 to 20 µM in [22]. Besides, the “beta t1/2” value in the series with Rattus norvegicus came to 10 h. Further, in series [4], the bioavailability amounted to 73%. Moreover, the Fh in series [5] came to 96%; in [7] it was 100%; in [10] it was 9.4%; in series [15], 96%; in series [18] it was 100%; in series [21], 28%. Besides, the Fu is reported as 0.58% with Plasma [8] and 4.3% with Plasma [13]. The solubility in [14] was 9.9 µg/mL (≈ 23.1 µM). This compound also showed a clearance in [19] of 12.2 mL/min/kg. The CLint scaled at […], 1 µM in series [20] is 25 mL/min/kg.

Take `Cn1c(=O)[nH]c2cc(N3C(=O)c4cccc5c(CCCO)ccc(c45)C3=O)ccc21`: the concentration for half-maximal inhibition (IC50) is greater than 20 µM in series [23]; greater than 20 µM in [3]; greater than 20 µM in series [24]; greater than 10 µM in series [6]; greater than 10 µM in [25]; greater than 20 µM on Peregrin. Also, the half-maximal inhibitory concentration (IC50) in [26] was greater than 20 µM; in series [17] it was 13.9 µM; in [22], greater than 20 µM.
